NR3A LBD binder: modulates the human NR3A ligand-binding domain. NR3A LBD differential scanning fluorimetry, Tm shift; 0% = protein alone, 100% = glycine-bound protein. Tm shift relative to glycine control, % at 25 µM. 340,000 compounds, 2.5% hits. AID 1259313;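 active means melting temperature shift of at least 10% of the positive control shift, at one fixed dose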
aDG glyco up: alpha-DG glycosylation activation; activation, % at 10 µM; AID 624168; Pro5-aDG cells, alpha-DG glycosylation AlphaScreen (IIH6); 0% Pro5, 100% B10-LARGE cell signal; 360,000 compounds, 0.22% hits;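 active means activation of at least 8% versus controls, or a plate z-score of at least 8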;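 further: Pro5 are CHO cells carrying HIG-tagged alpha-DG that lacks glycosylation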
GC-B act: GC-B (human) receptor activation; P20594; HEK293-GC-B cells, CNP EC30, cGMP TR-FRET; 0% at EC30 CNP, 100% saturating CNP; activation, % at 10 µM; 370,000 compounds, 0.11% hits; AID 1920062;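 active means activation at 10 µM reaching about 35% in either raw or pattern-adjusted values, limit read from the data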
Hep lipid drop: hepatic lipid droplet formation modulation | AML12 mouse hepatocytes, oleate lipid droplets, BODIPY imaging | inhibition, % at 6.5 µM | 240,000 compounds, 0.4% hits;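 active means lipid droplet intensity inhibited by at least 50%, with more than 500 cells counted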
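Assay system: AML12 hepatocytes (mouse) / Also added: 100 µM oleic acid challenge / Times: overnight treatment with compound plus oleate / Detection: high-content imaging of BODIPY-stained droplets and DAPI nuclei / Evaluation: % inhibition of lipid droplet signal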
GC-A act: GC-A (human) enzyme activation; P16066; HEK293 GC-A cells, cGMP TR-FRET, EC30 ANP; 0% at EC30 ANP, 100% saturating ANP; activation, % at 10 µM; 370,000 compounds, 0.14% hits; AID 1671463; in the data active means activation above about 40%
GASC-1 inh: inhibitors of human GASC-1 (JMJD2C) demethylase; GST-JMJD2C(1-420) H3K9me3 demethylation, DELFIA europium; inhibition, % at 2.35 µM; 330,000 compounds, 0.069% hits;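 active means more than half of a compound's replicate wells show inhibition beyond 50%, single wells judged on their own value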;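 further: signal counts dimethyl H3K9 product captured on neutravidin plate; 0% = median of DMSO wells and 100% = 0.3 times that DMSO median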
Target sequence (Q9H3R0 1-420 limits assumed): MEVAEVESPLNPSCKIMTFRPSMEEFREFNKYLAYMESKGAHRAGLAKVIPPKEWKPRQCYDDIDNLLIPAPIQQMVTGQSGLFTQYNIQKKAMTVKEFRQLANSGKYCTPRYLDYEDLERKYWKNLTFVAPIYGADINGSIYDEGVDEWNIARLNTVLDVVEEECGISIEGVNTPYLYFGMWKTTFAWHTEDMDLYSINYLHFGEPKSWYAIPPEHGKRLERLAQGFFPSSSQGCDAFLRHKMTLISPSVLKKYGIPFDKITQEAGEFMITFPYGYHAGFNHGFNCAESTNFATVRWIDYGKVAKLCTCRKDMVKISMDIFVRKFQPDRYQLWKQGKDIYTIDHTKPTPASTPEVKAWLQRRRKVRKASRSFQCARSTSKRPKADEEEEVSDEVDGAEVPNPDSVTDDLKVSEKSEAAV
* = called active by the depositor; ? = inconclusive; . = no result shown. Only some compounds are listed: those with a hit (about 3% of all), similar ones and a draw of the others.

SMILES	NR3A LBD binder	aDG glyco up	GC-B act	Hep lipid drop	GC-A act	GASC-1 inh
COc1ccc(Cn2c(C)nc3c(c2=O)c2nc4ccccc4nc2n3Cc2ccco2)cc1	3	0	28	.	28	.
COc1ccc(/C=N/NS(=O)(=O)c2ccc(C)cc2)cc1OC(=O)c1ccccc1	10*	0	3	4	0	3
CCCCc1c(-c2ccccc2OC)ncn1Cc1c(F)cccc1F	.	.	-10	.	-9	.
CC1CCN(c2ccc(/C=C(\C#N)c3nn(-c4ccccc4)c(N)c3C#N)cc2[N+](=O)[O-])CC1	10*	0	-3	-10	0	-5
CC12CCC(=O)N1C(C(=O)Nc1nc(-c3ccc(F)c(F)c3)cs1)CS2 (stereo not drawn)	2	0	3	.	43*	-3
Cc1[nH]nc2c1C(c1ccc(-c3ccc(Cl)cc3)o1)C(C#N)=C(N)O2 (stereo not drawn)	14*	0	-2	13	39	-7
Cc1ccc(OCC(=O)N/N=C2/SCC(=O)N2Cc2ccco2)cc1	-2	0	-4	9	-6	-8
COc1cc(C(=O)C(=O)N2CCN(c3ccc(C)cc3)CC2)cc2ccccc12	.	0	0	.	-3	.
COc1ccc(CCC[C@@H](CCC(=O)N(c2ccccc2)c2ccccc2)CCc2ccccc2)cc1	.	.	8	.	2	.
Nc1[nH]c(C(=O)c2ccc(Br)cc2)c(-c2c(F)cccc2F)c1C(=O)NCCc1c[nH]c2ccccc12	.	.	2	.	-5	.
CC(NC(=O)COC(=O)COc1ccc(C(=O)c2ccccc2)cc1)c1ccccc1 (stereo not drawn)	0	0	8	.	65*	3
Nc1ccc(C(=O)NNC(=O)C2COc3ccccc3O2)cc1[N+](=O)[O-] (stereo not drawn)	-1	0	-1	.	2	13
C=CCN=C1NC(c2cccc(F)c2)C(C(=O)OC)=C(C)N1C (stereo not drawn)	.	.	-11	.	-2	.
O=C(NCCCN1CCCC1)C1CCN(C(=O)c2cc3sccc3n2Cc2ccc(F)cc2)CC1	11*	0	4	18	-6	-18
Cc1cc(Oc2ccc(N)cn2)ccc1Cl	14*	0	-16	11	5	6
COc1ccc(/C=N/Nc2ccccc2C(=O)O)cc1Cn1cc([N+](=O)[O-])cn1	-2	0	-3	-3	6	2
CCOC(=O)c1nnn(-c2nonc2-n2cccc2)c1CN1CCCCC1	18*	0	-3	.	-2	4
CN(Cc1cccc(Cl)c1Cl)C(=O)c1ccccc1SCC(=O)N1CCCC1	-1	0	0	.	1	.
CCOC(=O)c1[nH]c2ccc(OC)cc2c1NC(=S)N1CCN(c2ccc(F)cc2)CC1	0	0	-2	-2	-4	-2
COc1ccc(CCNCC(=O)Nc2ccc(OC(F)F)cc2)cc1	-1	0	-5	9	-3	16
CCOc1ccc(NC(=S)NNc2ccnc3cc(Cl)ccc23)cc1	4	5	-5	-4	-1	-2
CCN1C(=O)/C(=C\C(=O)c2cccs2)c2cc(Br)ccc21	32*	0	-14	7	-36	10
CCOc1ccc2nc(NC(=O)CSc3cn[nH]n3)sc2c1	0	0	-5	34	1	-3
COc1ccc(CCNCC(=O)Nc2ccc(C(=O)N3CCCCC3)cc2)cc1	20*	0	-6	-7	-3	5
CC(Cl)C(=O)N1CCC(C(=O)NCC2COc3ccccc3O2)CC1 (stereo not drawn)	.	.	-7	.	5	.
SMILES	NR3A LBD binder	aDG glyco up	GC-B act	Hep lipid drop	GC-A act	GASC-1 inh
COc1ccc(/C=N/NC(=O)c2ccncc2)c(OC)c1	20*	0	2	-4	-3	-29
CCOc1ccc(NC(=O)c2ccc(N)cc2)cc1	-10	0	-9	6	1	-3
Cc1ccccc1C(=O)Nc1ccc(C(=O)N/N=C/c2ccc(O)c(Br)c2)cc1	28*	0	-3	?	0	-6
O=C1NC(=Nc2ccccc2Cl)S/C1=C\c1cc([N+](=O)[O-])ccc1O	20*	0	2	-7	-1	-8
O=C(Nc1ccc(-c2nc3ccccc3o2)cc1)c1cccnc1	25*	0	-2	.	1	4
CCc1ccc(-n2nc3ccc(NC(=O)c4ccc5c(c4)OCO5)cc3n2)cc1	15*	0	-3	14	3	2
